# Reference: paper PMC3397136 (Amino Acids, 2011)
# Values joined by “and” are separate entries in the source; they are usually repeats but may differ in a detail not shown here. Identical values can stand only once. Like-named read-outs stand apart in the source and are kept apart here. Positions of bridges follow the written chain, without caps; N, C: chain ends. No end group written: not given here.
# Key:
# strips of rat uterus [1] = assay type: cell-based; details: for anti-oxytocic potency, times less potent than the mother compound III: in vitro uterus test
# In short: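 Wistar rats were brought into estrus by estrogen injection 48 h before use. After decapitation, uterine horns were cut longitudinally and mounted in an organ bath without Mg2+, and isometric contraction height was recorded. Oxytocin standard, with or without test compound, or test compound alone was dosed cumulatively in doubling concentrations at 1 min intervals until maximal response. Results are agonist IU/mg or antagonist pA2, using uteri from 3–5 rats, mean ± SEM.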
# [2] = tested on: arterial blood pressure (pressor response to AVP); assay: vasopressor test in phenoxybenzamine-treated male rats under urethane anesthesia; assay type: in vivo, rat; details: for Pressor IU/mg or pA2 (0 = no activity): 0 means no activity up to the dose of 0.15 mg/kg of experimental animal; for pressor activity (in words) / Pressor pA2 (antagonist): rat; for pressor activity (in words): in vivo; for Pressor pA2 (antagonist): i.v., antagonist 1 min before AVP
# In short: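 Male Wistar rats were pretreated with phenoxybenzamine and anesthetized with urethane, and arterial blood pressure was recorded. AVP standard was given as single femoral-vein injections to build dose–response curves with and without antagonist, which was given 1 min earlier. Results are IU/mg for agonists or pA2 for antagonists, with distribution volume taken as 67 ml/kg. Inactivity means no response up to 0.15 mg/kg. 3–5 experiments, mean ± SEM.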
# [3] = tested on: conscious male rats (antidiuresis); assay: antidiuretic test on conscious male rats; assay type: in vivo, rat; details: for Antidiuretic IU/mg: single value given, no level given; for Antidiuretic IU/mg (200 min): level t1/2 200 min (in parentheses); for Antidiuretic IU/mg (200 min) / Antidiuretic IU/mg 60 min: s.c., AVP taken as 465 IU/mg; for Antidiuretic IU/mg 60 min: threshold level t1/2 60 min; for antidiuretic activity (in words): rat, in vivo
# In short: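 Fasted (16 h) conscious male Wistar rats given a tap-water load of 4% body weight by stomach catheter. Test compound or saline was then injected s.c. (0.001–100 nmol/kg), and urine was collected for 5 h in metabolic cages. The half-excretion time t1/2 was plotted against dose. […] Groups were 4–5 rats, with 2–3 independent days per dose.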
# strips of rat uterus [4] = details: cited from earlier work
# [5] = tested on: arterial blood pressure (pressor response to AVP); details: cited from earlier work
# [6] = tested on: conscious male rats (antidiuresis); details: cited from earlier work; for Antidiuretic IU/mg (200 min): 200 min level; for Antidiuretic IU/mg 60 min: threshold level 60 min; for Antidiuretic IU/mg: single value, ref Lebl (1987)
# [7] = rat uterus strips, no Mg2+, average ± SEM, n = 3–5
# [8] = ref Melin et al. (1986), Manning et al. (1995)
substance,measurement,setting,value
"Aba[cis-Apc^2,Val^4]AVP [XI]","anti-oxytocic potency, times less potent than the mother compound III",strips of rat uterus [1],~10 times
same,Pressor IU/mg or pA2 (0 = no activity),[2],0
same,pressor activity (in words),[2],eliminated its effect on blood pressure
same,Antidiuretic IU/mg,[3],0 IU/mg
"Aca[cis-Apc^2,Val^4]AVP [VIII]",Pressor IU/mg or pA2 (0 = no activity),[2],0
same,pressor activity (in words),[2],eliminated its effect on blood pressure
same,Antidiuretic IU/mg (200 min),[3],< 0.5 IU/mg
same,Antidiuretic IU/mg 60 min,[3],< 0.01 IU/mg
"Hba[cis-Apc^2,Val^4]AVP [X]","anti-oxytocic potency, times less potent than the mother compound III",strips of rat uterus [1],about 4 times
same,Antidiuretic IU/mg (200 min),[3],< 0.5 IU/mg
same,Antidiuretic IU/mg 60 min,[3],< 0.01 IU/mg
"[Acc^2,Val^4]AVP",Uterotonic in vitro no Mg2+ pA2,strips of rat uterus [4]; ref Kowalczyk et al. (2004),pA2 = 6.9
same,Pressor IU/mg,[5]; ref Kowalczyk et al. (2004),0.9 ± 0.30 IU/mg
same,Antidiuretic IU/mg (200 min),[6]; ref Kowalczyk et al. (2004),"23,000 IU/mg"
same,Antidiuretic IU/mg 60 min,[6]; ref Kowalczyk et al. (2004),"2,300 IU/mg"
[Acc^2]AVP,Uterotonic in vitro no Mg2+ pA2,strips of rat uterus [4]; ref Jastrzębska et al. (2003),pA2 ~ 5.6
same,Pressor IU/mg,[5]; ref Jastrzębska et al. (2003),56.6 IU/mg
same,Antidiuretic IU/mg (200 min),[6]; ref Jastrzębska et al. (2003),"~9,300 IU/mg"
same,Antidiuretic IU/mg 60 min,[6]; ref Jastrzębska et al. (2003),750–900 IU/mg
"[Cpa^1,Acc^2]AVP",Uterotonic in vitro no Mg2+ pA2,strips of rat uterus [4]; ref Jastrzębska et al. (2003),7.33
"[Cpa^1,cis-Apc^2]AVP [VII]",Uterotonic in vitro no Mg2+ pA2 (anti-oxytocic),strips of rat uterus [1]; [7],pA2 = 7.85 + 0.14
same,Pressor pA2 (antagonist),[2],pA2 ~ 6.2
same,pressor activity (in words),[2],weak and low antagonistic activity
same,Antidiuretic IU/mg (200 min),[3],1 IU/mg
same,antidiuretic activity (in words),[3],negligible
same,Antidiuretic IU/mg 60 min,[3],0.05 IU/mg
"[Cpa^1,cis-Apc^2]OT [XIV]",Uterotonic in vitro no Mg2+ pA2 (anti-oxytocic),strips of rat uterus [1]; [7],pA2 = 7.97 + 0.24
same,Pressor pA2 (antagonist),[2],pA2 ~ 6.73
"[Mpa^1,Acc^2]AVP",Uterotonic in vitro no Mg2+ pA2,strips of rat uterus [4]; ref Kowalczyk et al. (2004),~5.6
same,Uterotonic in vitro no Mg2+ IU/mg,"strips of rat uterus [4]; value in parentheses, ref Kowalczyk et al. (2004)",0.7 IU/mg
same,Pressor IU/mg,[5]; ref Kowalczyk et al. (2004),17.2 ± 0.8 IU/mg
same,Antidiuretic IU/mg (200 min),[6]; ref Kowalczyk et al. (2004),"50,000 IU/mg"
same,Antidiuretic IU/mg 60 min,[6]; ref Kowalczyk et al. (2004),"4,500 IU/mg"
"[Mpa^1,cis-Apc^2,D-Arg^8]VP [VI]",Pressor pA2 (antagonist),[2],pA2 ~ 7.1
same,Antidiuretic IU/mg (200 min),[3],"1,000 IU/mg"
same,Antidiuretic IU/mg 60 min,[3],5 IU/mg
"[Mpa^1,cis-Apc^2]OT [XIII]",Uterotonic in vitro no Mg2+ pA2 (anti-oxytocic),strips of rat uterus [1]; [7],pA2 = 8.11 + 0.18
same,Uterotonic in vitro no Mg2+ pA2 (anti-oxytocic),"strips of rat uterus [1]; rat uterus strips, no Mg2+, average ± SEM, n = 3–5, listed as [Mpa^1,cis-Apc^2]OT",8.11
same,Pressor pA2 (antagonist),[2],pA2 ~ 6.0
same,antidiuretic activity (in words),[3],inactive
same,Antidiuretic IU/mg,[3],0 IU/mg
[Mpa^1]OT,Uterotonic in vitro no Mg2+ IU/mg,strips of rat uterus [4]; ref Lebl (1987),803 IU/mg
same,Pressor IU/mg,[5]; ref Lebl (1987),1.44 IU/mg
same,Antidiuretic IU/mg,[6],19 IU/mg
"[cis-Apc^2,D-Arg^8]VP",Pressor pA2 (antagonist),[2],pA2 ~ 7.1
same,Antidiuretic IU/mg (200 min),[3],200 IU/mg
same,antidiuretic activity (in words),[3],negligible
same,antidiuretic potency relative to AVP,[3]; t1/2 level of 200 min,about 43%
same,Antidiuretic IU/mg 60 min,[3],1 IU/mg
[cis-Apc^2]OT [XII],Uterotonic in vitro no Mg2+ pA2 (anti-oxytocic),strips of rat uterus [1]; [7],pA2 = 7.89 + 0.07
same,Pressor pA2 (antagonist),[2],pA2 ~ 5.75
same,pressor activity (in words),[2],weak
"arginine vasopressin (CYFQNCPRG-NH2; disulfide 1-6; UniProt P01185 20-28, looked up) [AVP]",Uterotonic in vitro no Mg2+ IU/mg,strips of rat uterus [4]; ref Lebl (1987),17 IU/mg
same,Pressor IU/mg,[5]; ref Lebl (1987),412 IU/mg
same,Antidiuretic IU/mg,[6],465 IU/mg
"d[D-Tyr(Et)^2,Thr^4]OVT [Atosiban]",Uterotonic in vitro no Mg2+ pA2,strips of rat uterus [4]; [8],7.71 and 7.71 ± 0.05
same,Pressor pA2,[5]; [8],pA2 = 6.14 ± 0.02
same,Antidiuretic pA2,[6]; [8],pA2 = 5.9
oxytocin [OT],Uterotonic in vitro no Mg2+ IU/mg,strips of rat uterus [4]; ref Lebl (1987),450 IU/mg
same,Pressor IU/mg,[5]; ref Lebl (1987),5 IU/mg
same,Antidiuretic IU/mg,[6],5 IU/mg
"t-Bba[cis-Apc^2,Val^4]AVP [IX]",Uterotonic in vitro no Mg2+ IU/mg (agonist),strips of rat uterus [1]; [7],10.1 ± 3.8 IU/mg and 10.1 + 3.8 IU/mg
same,Pressor IU/mg or pA2 (0 = no activity),[2],0
same,pressor activity (in words),[2],eliminated its effect on blood pressure
same,Antidiuretic IU/mg (200 min),[3],< 0.5 IU/mg
same,Antidiuretic IU/mg 60 min,[3],< 0.01 IU/mg
